Results published in ChEMBL document CHEMBL1137541, “[(2-Phenylindol-3-yl)methylene]propanedinitriles inhibit the growth of breast cancer cells by cell cycle arrest in G(2)/M phase and apoptosis” (Bioorg Med Chem, 2007).
Activity calls are given as the source filed them. The calls are words filed in the database; no cut-off is given here.

Tests used:
MDA-MB-231 [1] = assay: Antiproliferative activity against human MDA-MB-231 cells after 4 days by microplate assay; type: functional, cell-based; conditions: MDA-MB-231, 96 h
Procedure, shortened: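 Cells grown 2–3 days in 96-well plates (37 °C, 5% CO2), medium then replaced with compound-containing medium (controls 0.1% DMF), about 4 days' exposure. Fixed with 1% glutaric dialdehyde, stained with 0.02% crystal violet for 25 min, dye extracted with 70% EtOH, OD read at 578 nm; initial density from fixed wells. IC50 from 16–24 replicates per experiment.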

MCF7 = assay: Antiproliferative activity against human MCF7 cells after 5 days by microplate assay; type: functional, cell-based; conditions: MCF7, 120 h
Procedure, shortened: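 MCF-7 cells in EMEM with sodium pyruvate, gentamycin, NaHCO3, phenol red, 10% FCS; grown 2–3 days in 96-well plates, then medium with compound (0.1% DMF in controls) for 5 days. Glutaric dialdehyde fixation, 0.02% crystal violet staining, 70% EtOH extraction, OD 578 nm. Initial density from fixed wells. IC50; mean of two independent experiments, 16–24 replicates.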

[2] = Antitumor activity against MXT cells xenografted B2D2F1 mouse at 10 mg/kg, sc relative to control; type: functional; conditions: route subcutaneous
Procedure, shortened: (§1)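 Hormone-resistant MXT tumor pieces (1 mm³) transplanted into 8- to 9-week-old female B2D2F1 mice, groups of 6–8, randomly assigned. Compound given subcutaneously three times per week for two weeks. Tumor area compared with untreated controls (T/C × 100). Body weight change taken between first and last treatment day.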

[3] = Antitumor activity against MXT cells xenografted B2D2F1 mouse at 30 mg/kg, sc relative to control; type: functional; conditions: route subcutaneous; procedure, shortened: as §1
Mus musculus [4] = assay: Effect on body weight in MXT cells xenografted B2D2F1 mouse at 10 mg/kg, sc; type: functional; conditions: route subcutaneous; procedure, shortened: as §1
Mus musculus [5] = assay: Effect on body weight in MXT cells xenografted B2D2F1 mouse at 30 mg/kg, sc; type: functional; conditions: route subcutaneous; procedure, shortened: as §1
MDA-MB-231 [6] = assay: Cell cycle arrest in MDA-MB-231 cells by accumulation at G2/M phase at 0.01 uM after 24 hrs by flow cytometry; type: functional, cell-based; conditions: Homo sapiens
Procedure, shortened: (§2)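 Cells grown to 70–80% confluence in flasks and exposed 24 h to compound in DMF (0.1% final), one flask per concentration. Trypsinized, fixed in ice-cold 70% EtOH, DNA extraction buffer 5 min, propidium iodide staining ≥30 min at room temperature. Flow cytometry of 8,000–15,000 events; percentages of sub-G1, G1/G0, S, G2/M cells; representative of two experiments.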

MDA-MB-231 [7] = assay: Cell cycle arrest in MDA-MB-231 cells by accumulation at G2/M phase at 0.1 uM after 24 hrs by flow cytometry; type: functional, cell-based; conditions: Homo sapiens; procedure, shortened: as §2
HL-60 (Homo sapiens) [8] = assay: Inhibition of cell growth in human HL-60 cells after 48 hrs by MTT assay; conditions: HL-60, 48 h
HL-60 (Homo sapiens) [9] = assay: Induction of apoptosis in human HL-60 cells assessed as increase in caspase 3 activation at 1 uM after 24 hrs
HL-60 (Homo sapiens) [10] = assay: Induction of apoptosis in human HL-60 cells assessed as increase in caspase 9 activation at 1 uM after 24 hrs
A-431 = assay: Inhibition of cell growth in human A431 cells after 3 days by microplate assay; type: functional, cell-based; conditions: A-431, 72 h
Procedure, shortened: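 A-431 vulva carcinoma cells, crystal violet microplate protocol as for MDA-MB 231 but with 5% FCS; 3 days' exposure, 0.1% DMF controls. Fixation with glutaric dialdehyde, 0.02% crystal violet, 70% EtOH extraction, OD 578 nm. IC50, mean of four independent experiments with 16–24 replicates ± SD.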

Bos taurus = species on record: Bos taurus; assay: Inhibition of temperature-induced tubulin polymerization of calf brain at 40 uM; set-up: scale not given: the % may be the effect or the level left
Procedure, shortened: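 Calf brain tubulin purified by temperature-dependent polymerization cycles, then depolymerized at 0 °C in PEMG buffer. Supernatant preincubated 15 min at 37 °C with compound (40 µM, DMSO), chilled, and GTP added. Polymerization started by shifting from 2 °C to 37 °C, followed by absorbance at 350 nm over 20 min. Reported relative to inhibitor-free controls (100%).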

MDA-MB-231 [11] = assay: Cell cycle arrest in MDA-MB-231 cells by accumulation at G2/M phase at 0.5 uM after 24 hrs by flow cytometry; type: functional, cell-based; conditions: Homo sapiens; procedure, shortened: as §2
MDA-MB-231 [12] = assay: Cell cycle arrest in MDA-MB-231 cells by accumulation at G2/M phase at 1.0 uM after 24 hrs by flow cytometry; type: functional, cell-based; conditions: Homo sapiens; procedure, shortened: as §2

Row | SMILES | IC50 (MDA-MB-231 [1]) | IC50 (MCF7) | other results
1 | COc1ccc(-c2[nH]c3cc(F)ccc3c2C=C(C#N)C#N)cc1 | 280 nM | 220 nM | Activity [2]: 74%; Activity [3]: 56%; Activity (Mus musculus [4]): 3.6%; Activity (Mus musculus [5]): 2.3%
2 | N#CC(C#N)=Cc1c(-c2ccccc2)[nH]c2ccccc12 | 430 nM | 190 nM | –
3 | CCCCCCc1ccc2[nH]c(-c3ccc(C(F)(F)F)cc3)c(C=C(C#N)C#N)c2c1 | 150 nM | 68 nM | –
4 | CCCc1ccc2[nH]c(-c3ccc(OC)cc3)c(C=C(C#N)C#N)c2c1 | 83 nM | 190 nM | –
5 | COc1ccc(-c2[nH]c3cc(OC)ccc3c2C=C(C#N)C#N)cc1 | 260 nM | 300 nM | –
6 | COc1ccc(-c2[nH]c3cc(Cl)c(C)cc3c2C=C(C#N)C#N)cc1 | 75 nM | 200 nM | –
7 | COc1ccc(-c2[nH]c3ccc(C)cc3c2C=C(C#N)C#N)cc1 | 280 nM | 200 nM | –
8 | COc1ccc(-c2[nH]c3ccc(OC)cc3c2C=C(C#N)C#N)cc1 | 590 nM | 340 nM | –
9 | CC[C@]1(O)C[C@H]2CN(CCc3c([nH]c4ccccc34)[C@@](C(=O)OC)(c3cc4c(cc3OC)N(C=O)[C@H]3[C@@](O)(C(=O)OC)[C@H](OC(C)=O)[C@]5(CC)C=CCN6CC[C@]43[C@@H]65)C2)C1 [VINCRISTINE] | 4.5 nM | – | Activity (MDA-MB-231 [6]): Active; Activity (MDA-MB-231 [7]): Active
10 | CCCCc1ccc2[nH]c(-c3ccc(C(F)(F)F)cc3)c(C=C(C#N)C#N)c2c1 | 56 nM | 150 nM | IC50 (HL-60 (Homo sapiens) [8]): 70 nM; Activity (HL-60 (Homo sapiens) [9]): Active; Activity (HL-60 (Homo sapiens) [10]): Active
11 | COc1ccc(-c2[nH]c3ccc(F)cc3c2C=C(C#N)C#N)cc1 | 400 nM | 310 nM | –
12 | CCCCCc1ccc2[nH]c(-c3ccc(OC)cc3)c(C=C(C#N)C#N)c2c1 | 42 nM | 76 nM | IC50 (HL-60 (Homo sapiens) [8]): 41 nM; Activity (HL-60 (Homo sapiens) [9]): Active; Activity (HL-60 (Homo sapiens) [10]): Active
13 | CCCCc1ccc2[nH]c(-c3ccc(CC)cc3)c(C=C(C#N)C#N)c2c1 | 76 nM | 200 nM | –
14 | COc1ccc(-c2[nH]c3ccc(OC)cc3c2C=O)cc1 | 260 nM | 180 nM | IC50 (A-431): 200 nM; Activity (Bos taurus): 7%
15 | COc1cc([C@@H]2c3cc4c(cc3[C@@H](O[C@@H]3O[C@@H]5CO[C@@H](C)O[C@H]5[C@H](O)[C@H]3O)[C@H]3COC(=O)[C@H]23)OCO4)cc(OC)c1O [ETOPOSIDE] | – | – | IC50 (HL-60 (Homo sapiens) [8]): 315 nM
16 | CCCCCCc1ccc2[nH]c(-c3ccc(OC)cc3)c(C=C(C#N)C#N)c2c1 | 46 nM | 25 nM | Activity (MDA-MB-231 [7]): Active; Activity (MDA-MB-231 [11]): Active; Activity (MDA-MB-231 [12]): Active
17 | O=Cc1c(-c2ccccc2)[nH]c2ccccc12 [2-PHENYL-1H-INDOLE-3-CARBALDEHYDE] | 420 nM | 650 nM | IC50 (A-431): 760 nM; Activity (Bos taurus): 98%
18 | COc1ccc(-c2[nH]c3ccccc3c2C=O)cc1 | 470 nM | 180 nM | IC50 (A-431): 210 nM; Activity (Bos taurus): 3%
19 | CCCCc1ccc2[nH]c(-c3ccc(OC)cc3)c(C=C(C#N)C#N)c2c1 | 26 nM | 13 nM | –
20 | COc1ccc(-c2[nH]c3cc(F)ccc3c2C=O)cc1 | 47 nM | 43 nM | IC50 (A-431): 180 nM; Activity (Bos taurus): 8%
21 | CCCCc1ccc2[nH]c(-c3ccc(C)cc3)c(C=C(C#N)C#N)c2c1 | 65 nM | 100 nM | –
22 | COc1ccc2c(C=C(C#N)C#N)c(-c3ccc(C)cc3)[nH]c2c1 | 180 nM | 250 nM | –
23 | COc1ccc(-c2[nH]c3ccc(C(C)C)cc3c2C=C(C#N)C#N)cc1 | 210 nM | 310 nM | –
24 | CCCCCc1ccc2[nH]c(-c3ccc(C(F)(F)F)cc3)c(C=C(C#N)C#N)c2c1 | 78 nM | 100 nM | –
25 | COc1ccc(-c2[nH]c3ccccc3c2C=C(C#N)C#N)cc1 | 720 nM | 770 nM | –
